Assay results: ChEMBL document CHEMBL1128589, “Novel benzo[b]quinolizinium cations as uncompetitive N-methyl-D-aspartic acid (NMDA) antagonists: the relationship between log D and agonist independent (closed) NMDA channel block” (J Med Chem, 1995)

Assays:
[1] = logD value was determined; format: physicochemical; conditions: octanol/water
Glutamate NMDA receptor = assay: Affinity against 3[H]TCP binding to N-methyl-D-aspartate glutamate receptor in rat brain membranes; format: cell membranes
[2] = Ratio (closed/open) was determined; format: functional
Procedure, shortened: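 Oocytes injected with forebrain-derived RNA and held 48–72 h at 18–22 °C, then superfused. Open block: current 300 s after NMDA plus inhibitor, normalised to initial NMDA current, expressed as % of NMDA-alone controls, one application per cell. Closed block: 30 min inhibitor with 10 µM 7-chlorokynurenate, 1–2 min wash, then 100 µM NMDA, with 100 µM kainate as internal control. Ratio = closed/open IC50.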

[3] = Inhibitory activity against NMDA closed channel block; format: functional
Procedure, shortened: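 Oocytes (stage V-VI, defolliculated with 0.2% collagenase) were held 48-72 h at 18-22 °C in ND96 and superfused at ~4 mL/min. Controls were two 100 µM NMDA pulses 15 min apart. Cells then sat 30 min in 10 µM 7-chlorokynurenate plus inhibitor, were washed 1-2 min and retested with 100 µM NMDA. 100 µM kainate served as internal control. One application per cell.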

[4] = pKa value was determined; format: physicochemical
[5] = Inhibitory activity against NMDA open channel block; format: functional
Procedure, shortened: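 Superfused oocytes got a single inhibitor application per cell during NMDA response. Current at 300 s was normalized to the initial NMDA current. Inhibition = (mean control (NMDA alone) − test)/control × 100%.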

SMILES | logD [1] | Ki (Glutamate NMDA receptor) [nM] | Ratio [2] | IC50 [3] [nM] | pKa [4] | IC50 [5] [nM]
Oc1cccc2c1C1c3cccc[n+]3C2CC1(c1ccccc1)c1ccccc1 (racemic) | 1.75 | 12 | – | – | – | –
CCCCCCCCOc1cccc2c1C1c3cccc[n+]3C2CC1(c1ccoc1)c1ccoc1 (racemic) | – | 3380 | – | – | – | –
Oc1cccc2c1C1c3cccc[n+]3C2CC1(c1ccoc1)c1ccoc1 (racemic) | -0.81 | 1.8 | 422 | 3860 | 8.6 | 9.13
OCc1cccc2c1C1c3cccc[n+]3C2CC1(c1ccoc1)c1ccoc1 (racemic) | – | 159 | – | – | – | –
CCOC1(OCC)C2c3ccccc3C([n+]3ccccc32)C1(C)C (racemic) | – | – | 527 | 14200 | 12.2 | 27
COc1c(Cl)ccc2c1C1c3cccc[n+]3C2CC1(c1ccoc1)c1ccoc1 (racemic) | – | 64 | – | – | – | –
Oc1ccc2c(c1)C1c3cccc[n+]3C2CC1(c1ccoc1)c1ccoc1 (racemic) | 0.32 | 2.1 | 142 | 1030 | 8.8 | 7.3
O=C(O)c1ccc2c(c1)C1c3cccc[n+]3C2CC1(c1ccoc1)c1ccoc1 (racemic) | 1.76 | > 10000 | – | – | – | –
COc1ccc[n+]2c1C1c3ccccc3C2CC1(c1ccoc1)c1ccoc1 (racemic) | – | 19 | – | – | – | –
Oc1ccc[n+]2c1C1c3ccccc3C2CC1(c1ccoc1)c1ccoc1 (racemic) | 1.66 | 294 | 44.6 | 24800 | 4.88 | 557
COC(=O)C12CC(c3ccoc3)(c3ccoc3)C(c3ccccc31)c1cccc[n+]12 (racemic) | – | 39 | – | – | – | –
O=S(=O)([O-])c1cccc2c1C1c3cccc[n+]3C2CC1(c1ccoc1)c1ccoc1 (racemic) | – | > 10000 | – | – | – | –
C[C@]12N[C@H](Cc3ccccc31)c1ccccc12 [DIZOCILPINE] | – | – | 1.6 | 40 | 5.81 | 23
Oc1cccc2[n+]1C1CC(c3ccoc3)(c3ccoc3)C2c2ccccc21 (racemic) | – | 3780 | – | – | – | –
c1ccc2c(c1)C1CC(c3ccoc3)(c3ccoc3)C2c2cccc[n+]21 (racemic) | – | 2 | – | – | – | –
CC12CC(c3ccoc3)(c3ccoc3)C(c3ccccc31)c1cccc[n+]12 (racemic) | – | 1.2 | – | – | – | –
c1ccc2c(c1)C1CC(c3ccoc3)(c3ccoc3)C2c2c3ccccc3cc[n+]21 (racemic) | – | 19 | – | – | – | –
Fc1ccc2c(c1)C1c3cccc[n+]3C2CC1(c1ccoc1)c1ccoc1 (racemic) | 0.75 | 3.6 | – | – | – | –
c1ccc(C2(N3CCCCC3)CCCCC2)cc1 [PHENCYCLIDINE] | – | – | 1.7 | 450 | 9.97 | 270
N#CC12CC(c3ccoc3)(c3ccoc3)C(c3ccccc31)c1cccc[n+]12 (racemic) | – | 10 | – | – | – | –
Oc1cc(O)c2c(c1)C1CC(c3ccoc3)(c3ccoc3)C2c2cccc[n+]21 (racemic) | – | 125 | – | – | – | –
COc1cccc2c1C1c3cccc[n+]3C2CC1(c1ccoc1)c1ccoc1 (racemic) | -3.66 | 6 | – | – | – | –
Oc1ccc2c(c1)C1CC(c3ccoc3)(c3ccoc3)C2c2cccc[n+]21 (racemic) | – | 29 | – | – | – | –
Oc1ccc2[n+](c1)C1CC(c3ccoc3)(c3ccoc3)C2c2ccccc21 (racemic) | – | 1530 | – | – | – | –
Brc1ccc(Br)c2c1C1CC(c3ccoc3)(c3ccoc3)C2c2cccc[n+]21 (racemic) | – | 345 | – | – | – | –
COc1cc(OC)c2c(c1)C1CC(c3ccoc3)(c3ccoc3)C2c2cccc[n+]21 (racemic) | – | 3790 | – | – | – | –
Clc1cccc2[n+]1C1CC(c3ccoc3)(c3ccoc3)C2c2ccccc21 (racemic) | – | 633 | – | – | – | –
c1ccc(C2(c3ccccc3)CC3c4ccccc4C2c2cccc[n+]23)cc1 (racemic) | -2.54 | – | 564 | 18100 | 11.7 | 32
Oc1c(Cl)ccc2c1C1c3cccc[n+]3C2CC1(c1ccoc1)c1ccoc1 (racemic) | -0.99 | 24 | – | – | – | –
